ARFGAP1 inh: inhibits rat ARF GTPase activating protein 1. Q62848. AID 651572. 360,000 compounds, 0.26% hits. inhibition, % at 16.5 µM. Arfgap1-stimulated ARF1 GTP hydrolysis, GDP FP detection;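 active means inhibition above a per-plate limit, mean inhibition of low control wells plus 3 SD, cut at about 25% in these data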;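 further: 0% = DMSO wells with enzyme and 100% = wells lacking Arfgap1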
Target sequence (Q62848 1-136 limits assumed): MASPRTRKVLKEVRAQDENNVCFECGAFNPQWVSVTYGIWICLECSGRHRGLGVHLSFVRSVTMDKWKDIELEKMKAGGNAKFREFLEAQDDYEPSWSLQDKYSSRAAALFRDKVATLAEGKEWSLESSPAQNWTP
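Material: rat Arfgap1 GAP domain (His6, aa 1-136), purified enzyme. Also added: human ARF1(Δ1-17)-GTP substrate. Compound dosing: 16.5 µM single point, 1.26% DMSO. Timing: enzyme reaction 120 min at 25 °C after 20 min preincubation. Signal: GDP detection by fluorescence polarization. Read-out basis: percent inhibition of GAP-stimulated GDP formation, scaled between DMSO and no-Arfgap1 medians.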
MBD2 inh: blocks human MBD2 binding to methylated DNA | Q9UBB5 | TR-FRET, MBD2 binding to methylated oligonucleotide | inhibition, % at 4.4 µM | 370,000 compounds, 0.31% hits | AID 686964; in the data active means inhibition above about 13%
Target sequence (Q9UBB5 whole entry, looked up): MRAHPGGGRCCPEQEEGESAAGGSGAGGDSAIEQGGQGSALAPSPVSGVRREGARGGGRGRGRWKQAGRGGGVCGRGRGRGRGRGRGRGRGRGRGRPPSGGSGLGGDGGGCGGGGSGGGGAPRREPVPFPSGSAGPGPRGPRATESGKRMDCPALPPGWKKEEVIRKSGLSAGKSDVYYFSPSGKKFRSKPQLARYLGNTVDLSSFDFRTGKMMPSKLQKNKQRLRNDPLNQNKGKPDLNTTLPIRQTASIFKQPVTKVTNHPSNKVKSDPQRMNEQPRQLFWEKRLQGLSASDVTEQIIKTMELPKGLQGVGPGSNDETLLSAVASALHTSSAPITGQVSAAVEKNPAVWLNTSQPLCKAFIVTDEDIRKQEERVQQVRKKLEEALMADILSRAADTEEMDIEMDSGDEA
TDP2 absorb: TDP2 (human) inhibition, absorbance primary screen | inhibition, % at 12.8 µM | recombinant TDP2, T5PNP hydrolysis, p-nitrophenol absorbance 415 nm | 370,000 compounds, 0.34% hits;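 active means inhibition above the mean of all tested compounds plus 3 SD, set per campaign, cut at about 25% in these data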;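 further: 0% = DMSO with enzyme and 100% = buffer with substrate but no TDP2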
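Assay system: recombinant human TDP2 / Reagent: T5PNP substrate at 5 mM, a TopII-DNA adduct mimic / Measured by: epi absorbance from released p-nitrophenol / Evaluation: % inhibition relative to enzyme-containing and enzyme-free wells / Control set: enzyme-free and DMSO wells / Replicates: each compound tested once, singlicate / Schedule: enzyme reaction with compound for 2 h at 37 °C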
UHRF1 binding: UHRF1 methyl-DNA binding inhibition; AID 687016; Q96T88; inhibition, % at 4.4 µM; 370,000 compounds, 0.75% hits; UHRF1 binding to methylated oligo, TR-FRET; in the data active means inhibition above about 21%;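 further: UHRF1 SRA domain binding a hemimethylated CpG hairpin DNA probe; 0% = median of test compound wells and 100% = reference inhibitor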
LEDGF integ inh: blocks HIV-1 LEDGF/p75-dependent DNA integration; TR-FRET IN-LEDGF/p75 DNA integration, Eu/Cy5; inhibition, % at 3.7 µM; 370,000 compounds, 0.64% hits; AID 743269;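 active means inhibition above the screen-wide mean plus 3 SD, cut at about 13% in these data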;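 further: signal is the Cy5 over europium emission ratio at 671 and 618 nm; 0% = plate median of compound wells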
ASAP1 inh: inhibitors of human ASAP1 ArfGAP activity | Q9ULH1 | ASAP1-stimulated ARF1 GTP hydrolysis, GDP FP detection | inhibition, % at 16.5 µM | 360,000 compounds, 0.19% hits | AID 624377; in the data active means inhibition above about 25%;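 further: 0% = vehicle with enzyme and substrate and 100% = no enzyme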
ARFGAP1 inh conf: rat ARFGAP1 inhibition, confirmed; inhibition, % at 16.5 µM; shares compounds with ARFGAP1 inh; 890 compounds, 30% hits; ARFGAP1-stimulated ARF1 GTP hydrolysis, GDP tracer FP;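 active means average inhibition over triplicates above the hit cutoff set in the earlier primary screen, cut at about 25% in these data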;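 further: 0% = Arfgap1 plus ARF1-GTP with DMSO and 100% = wells lacking Arfgap1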
* hit, by the source's call; · = not tested or not shown; + = active, no number. Only some compounds are listed: those with a hit (about 2% of all), similar ones and a draw of the others.

SMILES	ARFGAP1 inh	MBD2 inh	TDP2 absorb	UHRF1 binding	LEDGF integ inh	ASAP1 inh	ARFGAP1 inh conf
CCCNC(=O)Cn1cnc2sc(C(=O)N3CCN(c4ccc(F)cc4)CC3)c(C)c2c1=O	26*	-4	1	0	-2	6	4
CCOC(=O)Cc1csc(NC(=O)CN2C(=O)c3ccccc3S2(=O)=O)n1	33*	3	-4	1	2	8	3
COc1ccc(NC(=S)Nc2cccc3cnccc23)cc1	5	-7	16	-3	0	8	·
COc1cccc(-c2ccc(CC[C@H]3O[C@H]4CC[C@@H](CO)O[C@H]4C[C@H]3NS(C)(=O)=O)cc2)c1	·	0	3	-1	-2	·	·
Cc1sc2nc(SCC(=O)N(CCO)CCO)nc(N)c2c1C	28*	3	-3	6	-3	8	-1
O=C(N/N=C/c1ccccn1)c1cc(-c2ccc3ccccc3c2)n[nH]1	29*	2	0	-5	-1	14	100*
CC(C)(C)c1cc[n+](-c2nc([O-])sc2C=O)cc1	27*	-3	-21	1	2	-3	0
CCC[C@H]1[C@@H](N)CC[C@@]23CCCN2C(=O)CCC[C@@H]13	·	2	-6	2	3	·	·
O=C1NNC(c2ccccc2)=N/C1=C\c1ccco1	5	1	-9	-3	6	5	·
CC(CN1CCCC1)C(=O)NN (centres undefined)	-8	3	2	1	-4	8	·
COC(=O)[C@]12C[C@H](CC(=O)NCc3ccccc3)C(=O)N(Cc3ccco3)C1=C[C@H](C(C)C)O[C@@H]2C1CC1	·	-1	2	-1	-4	·	·
Cc1sc2ncnc(SCC(=O)Nc3cccc(S(N)(=O)=O)c3)c2c1C	27*	-1	-3	6	3	-1	2
Oc1cc(Nc2cccnc2)cc2cccnc12	5	-6	-9	0	0	9	·
Cc1cccc(/C=N/Nc2ccc3ccccc3n2)c1	25*	-1	-5	2	-2	13	3
O=C(c1ccncc1)N1CCN(S(=O)(=O)c2cccc(Cl)c2)CC1	27*	-8	-12	1	4	-7	0
O=C(COc1ccc2ccccc2c1)N1CCN(C(=O)c2ccco2)CC1	-3	-1	-13	0	0	7	·
COC(=O)[C@@]12CCCCC3=C1N(CCC3)C(=O)[C@H]2CC(=O)NCCc1ccccc1OC	·	-3	5	0	-3	·	·
COc1ccc(O)c(/C=N/Nc2nc(Nc3ccccc3)nc(-n3nc(C)cc3C)n2)c1	39*	2	-11	4	0	11	18
C[C@@H]1NC(=O)[C@H]2C[C@@]3(c4ccccc4)c4ccccc4N[C@H]3N2C1=O	·	-2	1	-2	-1	·	·
O=C(Nc1cc([N+](=O)[O-])ccc1Cl)c1cccnc1	25*	5	3	-1	-5	-10	4
COC(=O)[C@@]12CCCCC3=C1N(CCC3)C(=O)[C@H]2CC(=O)N1CCCC1	·	3	-8	1	1	·	·
C#CCNC(=O)C[C@@H]1C(=O)N(CC=C)C2=CCCCC[C@]21C(=O)OC	·	-1	0	0	-2	·	·
O=C(Nc1ccc(Nc2ccncc2)cc1)c1ccc(Nc2ccnc3ccc([N+](=O)[O-])cc23)cc1[N+](=O)[O-]	74*	-5	-19	1	10	15	+
COc1ccc(CNS(=O)(=O)NCc2ccc(OC)c(OC)c2)cc1OC	-5	1	-3	-1	2	1	·
C(=N\n1cnc2ccccc21)/c1cccnc1	25*	2	15	-3	2	-6	8
SMILES	ARFGAP1 inh	MBD2 inh	TDP2 absorb	UHRF1 binding	LEDGF integ inh	ASAP1 inh	ARFGAP1 inh conf
CNc1cncc(-c2cccc(C(=O)NCCN(C)C)c2)n1	-5	-5	-3	-3	0	18	·
CCN1CCN(c2ccc(S(=O)(=O)N3CCCCC3)cc2NC(=O)/C=C/c2ccc(OC)c(OC)c2)CC1	30*	2	-3	0	2	19	45*
O=C(Nc1nc(-c2cccc3ccccc23)cs1)c1ccc2c(c1)S(=O)(=O)c1ccccc1C2=O	34*	6	-5	8	3	-8	0
COc1ccc(NC(=S)Nc2ccc3cn[nH]c3c2)cc1	-1	-10	-27	-6	3	9	·
CC(C)c1ccccc1-n1c(SCC(=O)N2CCc3ccccc3C2)nc2ccccc2c1=O	3	8	-4	3	1	7	·
Cc1cccc(OCC(=O)OC2CCN(C)CC2)c1	26*	-2	-6	1	3	-4	0
O=C(Nc1cccc(F)c1)OC1CC2CC1[C@H]1CCCCN1[C@H]2Cc1ccccc1 (some centres undefined)	·	1	-8	3	-3	·	·
N[C@H](C(=O)N1CCC[C@@H]1C(=O)N1CCC2CCN(S(=O)(=O)c3ccccc3)CC21)c1ccccc1 (some centres undefined)	·	-6	-9	1	10	·	·
CC(=O)c1ccc(NC(=O)COC(=O)c2c3c(nc4ccccc24)/C(=C\c2cccs2)CCC3)cc1	32*	4	4	1	0	23	20
Cn1c(SCC2CCC2)nnc1-c1ccco1	·	1	6	1	1	·	·
COc1ccc(C(=O)/C=C/c2ccc(O)cc2)c(O)c1C/C=C(\C)CCC=C(C)C	25*	-2	3	-2	3	18	14
CC(C)Cc1ccc(C(C)NC(=O)Cc2ccc(S(=O)(=O)N3CCOCC3)s2)cc1 (centres undefined)	25*	0	-11	3	-5	1	4
CC1CCC(CN2C(Nc3ccccc3)=NC[C@@H]2Cc2ccccc2)CC1 (some centres undefined)	28*	6	0	2	0	2	-1
CC(C)(C)OC(=O)N1CCC[C@H]1C(=O)NCC1CCC(C(=O)O)CC1 (some centres undefined)	26*	3	-2	1	-1	5	-1
CNC(=O)c1c(NC(=O)c2ccc(S(=O)(=O)N3CC(C)OC(C)C3)cc2)sc2c1CCN(C(C)C)C2 (centres undefined)	26*	8	6	9	1	1	3
CC(=O)Nc1c(-c2ccc(C(F)(F)F)cc2)nc2ncccn12	·	-5	-6	-2	8	·	·
O=C(O)C1CCN(C(=O)CSc2nc3ccccc3s2)CC1	1	-3	-6	0	0	9	·
CN(C)S(=O)(=O)c1ccc(C(=O)N(c2ccccn2)c2ccccn2)cc1	31*	-2	11	-1	-4	-13	-1

High-throughput results from PubChem.
